Test results reported in ChEMBL document CHEMBL5131416, “Solid-phase synthesis and biological evaluation of piperazine-based novel bacterial topoisomerase inhibitors” (Bioorg Med Chem Lett, 2022).
Values joined by “and” are separate entries in the source; they are usually repeats but may differ in a detail not shown here. Equal values may be shown once. Values belong to the compound of their own block, whether it stands above or below them.

Key:
Topoisomerase IV = Topoisomerase IV (Staphylococcus aureus, UniProt P0C1S7+P0C1U9); test: Inhibition of Staphylococcus aureus topoisomerase 4 using pNO1 plasmid DNA as substrate incubated for 30 mins by fluorescence based microtiter plate reader assay; assay type: protein-complex assay
Staphylococcus aureus [1] = test: Antibacterial activity against methicillin-resistant Staphylococcus aureus CC398 assessed as inhibition of bacterial growth by broth microdilution method; assay type: functional
DNA gyrase [2] = target: DNA gyrase (Escherichia coli, UniProt P0AES4+P0AES6); test: Inhibition of Escherichia coli DNA gyrase by fluorescence based microtiter plate reader assay; assay type: protein-complex assay
[3] = target: Voltage-gated inwardly rectifying potassium channel KCNH2 (Homo sapiens, UniProt Q12809); test: Inhibition of hERG by fluorescence polarization assay; assay type: toxicity
Outline: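 hERG inhibition was measured with a commercial Predictor hERG fluorescence-polarization kit.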

Staphylococcus aureus [4] = test: Antibacterial activity against methicillin-susceptible Staphylococcus aureus NCTC 8325-4 assessed as inhibition of bacterial growth by broth microdilution method; assay type: functional
DNA gyrase [5] = target: DNA gyrase (Staphylococcus aureus, UniProt P0A0K8+P20831); test: Inhibition of Staphylococcus aureus DNA gyrase supercoiling activity using pNO1 plasmid DNA as substrate incubated for 30 mins by fluorescence based microtiter plate reader assay; assay type: protein-complex assay
[6] = Staphylococcus aureus, CC398, read-out: MIC
[7] = Staphylococcus aureus, NCTC 8325-4, read-out: MIC

Sequence of Voltage-gated inwardly rectifying potassium channel KCNH2 (Q12809 whole entry): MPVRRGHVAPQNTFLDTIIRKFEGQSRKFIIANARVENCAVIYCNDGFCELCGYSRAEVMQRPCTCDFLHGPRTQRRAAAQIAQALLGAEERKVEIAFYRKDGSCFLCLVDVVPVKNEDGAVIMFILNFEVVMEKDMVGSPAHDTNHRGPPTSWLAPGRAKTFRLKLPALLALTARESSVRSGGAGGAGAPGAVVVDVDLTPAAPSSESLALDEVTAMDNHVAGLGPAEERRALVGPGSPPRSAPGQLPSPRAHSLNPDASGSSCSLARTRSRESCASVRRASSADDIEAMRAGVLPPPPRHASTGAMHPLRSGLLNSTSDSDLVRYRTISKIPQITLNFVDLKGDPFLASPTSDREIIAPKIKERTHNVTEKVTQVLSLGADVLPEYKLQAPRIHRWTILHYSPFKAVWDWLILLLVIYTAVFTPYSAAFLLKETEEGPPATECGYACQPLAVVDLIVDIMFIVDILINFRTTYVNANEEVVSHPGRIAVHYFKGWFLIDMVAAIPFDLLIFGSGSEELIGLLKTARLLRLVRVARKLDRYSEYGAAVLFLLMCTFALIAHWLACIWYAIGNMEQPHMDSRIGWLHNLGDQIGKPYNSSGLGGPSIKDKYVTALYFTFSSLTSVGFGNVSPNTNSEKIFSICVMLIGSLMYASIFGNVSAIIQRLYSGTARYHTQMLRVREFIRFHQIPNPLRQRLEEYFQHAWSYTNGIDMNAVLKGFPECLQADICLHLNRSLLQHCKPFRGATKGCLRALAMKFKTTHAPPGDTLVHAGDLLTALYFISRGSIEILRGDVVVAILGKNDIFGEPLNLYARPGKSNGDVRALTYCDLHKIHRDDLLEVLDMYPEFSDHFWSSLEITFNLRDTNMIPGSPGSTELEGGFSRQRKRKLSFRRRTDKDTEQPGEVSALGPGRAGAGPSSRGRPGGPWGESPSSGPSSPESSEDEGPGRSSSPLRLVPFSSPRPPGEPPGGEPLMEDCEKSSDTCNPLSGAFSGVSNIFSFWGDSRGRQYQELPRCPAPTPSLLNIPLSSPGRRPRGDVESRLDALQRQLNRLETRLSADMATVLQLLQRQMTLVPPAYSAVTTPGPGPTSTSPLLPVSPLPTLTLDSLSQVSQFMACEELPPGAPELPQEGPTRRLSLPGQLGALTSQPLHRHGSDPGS

SMILES: COc1ccc2ncc(F)c([C@@H](O)CC[C@@H]3CCN(CCSc4cccs4)C[C@@H]3C(=O)O)c2c1
IC50 (Topoisomerase IV): 8.8 µM
MIC (Staphylococcus aureus [1]; [6]): 0.2 µg/mL and 0.4 µM
IC50 (DNA gyrase [2]): 3.9 µM
EC50 [3]: 24 µM
MIC (Staphylococcus aureus [4]; [7]): 0.8 µM and 0.4 µg/mL
IC50 (DNA gyrase [5]): 0.34 µM

MIC (Staphylococcus aureus [4]; [7]): 1.6 µM and 0.8 µg/mL
SMILES: COc1ccc2ncc(F)c(CCCN3CCN(CCSc4cccs4)C[C@@H]3C(N)=O)c2c1
EC50 [3]: 2 µM

SMILES: COc1ccc2ncc(F)c(CCCN3CCN(CCCc4ccccc4)C[C@@H]3C(=O)O)c2c1
IC50 (Topoisomerase IV): 10.2 µM
MIC (Staphylococcus aureus [1]; [6]): 0.4 µg/mL and 0.9 µM
EC50 [3]: 17 µM
MIC (Staphylococcus aureus [4]; [7]): 1.7 µM and 0.8 µg/mL
IC50 (DNA gyrase [5]): 0.46 µM

SMILES: COc1ccc2ncc(F)c(CCCN3CCN(CCSc4cccs4)C[C@@H]3C(=O)O)c2c1
IC50 (Topoisomerase IV): 7.64 µM
MIC (Staphylococcus aureus [1]; [6]): 0.2 µg/mL and 0.4 µM
IC50 (DNA gyrase [2]): 5.4 µM
EC50 [3]: 17 µM
MIC (Staphylococcus aureus [4]; [7]): 0.8 µM and 0.4 µg/mL
IC50 (DNA gyrase [5]): 0.37 µM

SMILES: COc1ccc2ncc(F)c(/C=C/CN3CCN(CCSc4cccs4)C[C@@H]3C(=O)O)c2c1
IC50 (Topoisomerase IV): 1.81 µM
MIC (Staphylococcus aureus [1]; [6]): 0.8 µg/mL and 1.6 µM
EC50 [3]: < 30 µM
MIC (Staphylococcus aureus [4]; [7]): 3.1 µM and 1.5 µg/mL
IC50 (DNA gyrase [5]): 0.68 µM

SMILES: COc1ccc2ncc(F)c(CCCN3CCN(CCCCc4ccccc4)C[C@@H]3C(=O)O)c2c1
IC50 (Topoisomerase IV): 3.82 µM
MIC (Staphylococcus aureus [1]; [6]): 3.1 µg/mL and 6.5 µM
EC50 [3]: 21 µM
MIC (Staphylococcus aureus [4]; [7]): 12.9 µM and 6.2 µg/mL
IC50 (DNA gyrase [5]): 0.37 µM

SMILES: COc1ccc2ncc(F)c(CCCN3CCN(C/C=C/c4cc(F)ccc4F)C[C@@H]3C(=O)O)c2c1
IC50 (Topoisomerase IV): 2.41 µM
MIC (Staphylococcus aureus [1]; [6]): 0.1 µg/mL and 0.2 µM
IC50 (DNA gyrase [2]): 6.46 µM
EC50 [3]: 25 µM
MIC (Staphylococcus aureus [4]; [7]): 0.4 µM and 0.2 µg/mL
IC50 (DNA gyrase [5]): 0.28 µM

SMILES: COc1ccc2ncc(F)c(CCCN3CCN(CCSc4cccs4)C[C@H]3C(=O)O)c2c1
MIC (Staphylococcus aureus [1]; [6]): 1.6 µg/mL and 3.3 µM
EC50 [3]: 26 µM
MIC (Staphylococcus aureus [4]; [7]): 6.3 µM and 3.1 µg/mL

SMILES: COC(=O)[C@H]1CN(CCSc2cccs2)CCN1CCCc1c(F)cnc2ccc(OC)cc12
MIC (Staphylococcus aureus [1]; [6]): > 50 µg/mL and > 99.3 µM
IC50 (DNA gyrase [2]): 18.4 µM
EC50 [3]: 2 µM
MIC (Staphylococcus aureus [4]; [7]): > 99.3 µM and > 50 µg/mL
IC50 (DNA gyrase [5]): 300 µM

MIC (Staphylococcus aureus [4]; [7]): > 114 µM and > 50 µg/mL
SMILES: COc1ccc2ncc(F)c(CCCN3CCN(Cc4ccccc4)C[C@@H]3C(=O)O)c2c1
EC50 [3]: 25 µM

SMILES: COC(=O)[C@@H]1CN(CCSc2cccs2)CCN1CCCc1c(F)cnc2ccc(OC)cc12
MIC (Staphylococcus aureus [1]; [6]): > 50 µg/mL and > 99.3 µM
EC50 [3]: 4 µM
MIC (Staphylococcus aureus [4]; [7]): > 99.3 µM and > 50 µg/mL

SMILES: COc1ccc2ncc(F)c(CCCN3CCN(C(=O)CCc4ccccc4)C[C@@H]3C(=O)O)c2c1
MIC (Staphylococcus aureus [1]; [6]): > 50 µg/mL and > 104 µM
MIC (Staphylococcus aureus [4]; [7]): > 104 µM and > 50 µg/mL

MIC (Staphylococcus aureus [4]; [7]): > 100 µM and > 50 µg/mL
SMILES: COc1ccc2ncc(F)c(CCCN3CCN(C(=O)CSc4ccccc4)C[C@@H]3C(=O)O)c2c1
EC50 [3]: < 30 µM

SMILES: COc1ccc2ncc(F)c(CCCN3CCN(C/C=C/c4ccccc4)C[C@@H]3C(=O)O)c2c1
IC50 (Topoisomerase IV): 3.36 µM
MIC (Staphylococcus aureus [1]; [6]): 0.2 µg/mL and 0.4 µM
EC50 [3]: 38 µM
MIC (Staphylococcus aureus [4]; [7]): 1.7 µM and 0.8 µg/mL
IC50 (DNA gyrase [5]): 0.19 µM

SMILES: COc1ccc2ncc(F)c(CCCN3CCN(CCSc4cccs4)C[C@@H]3C(=O)NC(=O)CC(=O)O)c2c1
MIC (Staphylococcus aureus [1]; [6]): 12.5 µg/mL and 21.8 µM
EC50 [3]: 0.5 µM
MIC (Staphylococcus aureus [4]; [7]): 21.8 µM and 12.5 µg/mL

SMILES: COc1ccc2ncc(F)c(CCCN3CCN(CCc4ccccc4)C[C@@H]3C(=O)O)c2c1
IC50 (Topoisomerase IV): 12.6 µM
MIC (Staphylococcus aureus [1]; [6]): 3.1 µg/mL and 6.9 µM
EC50 [3]: 87 µM
MIC (Staphylococcus aureus [4]; [7]): 14 µM and 6.3 µg/mL
IC50 (DNA gyrase [5]): 0.54 µM

SMILES: COc1ccc2ncc(F)c(CCCN3CCN(CCSc4cccs4)[C@@H](C(=O)O)C3)c2c1
MIC (Staphylococcus aureus [1]; [6]): 1.6 µg/mL and 3.3 µM
EC50 [3]: < 30 µM
MIC (Staphylococcus aureus [4]; [7]): 6.3 µM and 3.1 µg/mL

SMILES: COc1ccc2ncc(F)c(C#CCN3CCN(CCSc4cccs4)C[C@@H]3C(=O)O)c2c1
IC50 (Topoisomerase IV): 2.47 µM
MIC (Staphylococcus aureus [1]; [6]): 12.5 µg/mL and 25.7 µM
EC50 [3]: < 30 µM
MIC (Staphylococcus aureus [4]; [7]): 51.5 µM and 25 µg/mL
IC50 (DNA gyrase [5]): 0.48 µM

SMILES: COc1ccc2ncc(F)c(CCCN3CCN(C(=O)CSc4cccs4)C[C@@H]3C(=O)O)c2c1
MIC (Staphylococcus aureus [1]; [6]): > 50 µg/mL and > 99.3 µM
EC50 [3]: 7 µM
MIC (Staphylococcus aureus [4]; [7]): > 99.3 µM and > 50 µg/mL

SMILES: COc1ccc2ncc(F)c(/C=C\CN3CCN(CCSc4cccs4)C[C@@H]3C(=O)O)c2c1
IC50 (Topoisomerase IV): 9.92 µM
MIC (Staphylococcus aureus [1]; [6]): 3.1 µg/mL and 6.4 µM
EC50 [3]: < 30 µM
MIC (Staphylococcus aureus [4]; [7]): 25.6 µM and 12.5 µg/mL
IC50 (DNA gyrase [5]): 0.28 µM

SMILES: COc1ccc2ncc(F)c(C(O)CCN3CCN(CCSc4cccs4)C[C@@H]3C(=O)O)c2c1 (mixture of isomers; 19)
MIC (Staphylococcus aureus [1]): 0.8 ug ml-1 and 1.6 uM
EC50 [3]: < 30 µM
MIC (Staphylococcus aureus [4]; [7]): 24.7 µM and 12.5 µg/mL

SMILES: COc1ccc2ncc(F)c(C(O)CCN3CCN(CCSc4cccs4)C[C@@H]3C(=O)O)c2c1 (mixture of isomers; 20)
MIC (Staphylococcus aureus [1]): 6.2 ug ml-1 and 12.3 uM
MIC (Staphylococcus aureus [4]): 12.5 µg/mL
